Active and inactive are the calls of the source.
Tests used:
[1] = biological target: T1, Kappa-type opioid receptor (Homo sapiens, UniProt P41145); assay: Agonist activity at human kappa opioid receptor transfected in CHO cells assessed as stimulation of [35S]GTPgammaS binding after 60 mins by scintillation counting analysis relative to control; type: functional, cell-based
Outline: (§1)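 Membranes from CHO cells stably expressing human KOR (15 μg protein/tube) or MOR (7.5 μg protein/tube) were incubated for 60 min at 30 °C with 12 compound concentrations, 3 μM GDP and […] [35S]GTPγS. Nonspecific binding used 10 μM GTPγS. Filtration, scintillation counting; % stimulation over basal. ≥3 experiments, triplicate.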

Rattus norvegicus [2] = assay: Toxicity in Sprague-Dawley rat assessed as suppression of intracranial self-stimulation reward function at 1 to 30 mg/kg, ip measured for 1 hr; type: organism-based; design: dose 1-30 mg/kg, route intraperitoneal; settings: in vivo
Outline: (§2)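 Male Sprague-Dawley rats with lateral hypothalamic medial forebrain bundle electrodes were given test drug i.p. in increasing doses (n=6/cohort). One series was 0–4.0 mg/kg in 20% DMSO/water; the other was 1.0–30.0 mg/kg in 0.9% saline. ICSS thresholds and maximum response rates were measured over four 15-min rate-frequency trials after baseline. Results were expressed as 100 × post/pre-treatment.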

Mu-type opioid receptor [3] = biological target: T2, Mu-type opioid receptor (Homo sapiens, UniProt P35372); assay: Antagonist activity at human mu opioid receptor transfected in CHO cells assessed as inhibition of […] [35S]GTPgammaS binding after 60 mins by scintillation counting analysis relative to control; type: functional, cell-based
[4] = biological target: T1, Kappa-type opioid receptor; assay: Agonist activity at human kappa opioid receptor transfected in CHO cells assessed as stimulation of [35S]GTPgammaS binding after 60 mins by scintillation counting analysis; type: functional, cell-based; outline: as §1
Rattus norvegicus [5] = assay: Reduction of reward potentiation effect of cocaine in ip dosed Sprague-Dawley rat assessed as blockade of cocaine-madiated reduction of intracranial self-stimulation threshold at 3 to 30 mg/kg administered for 15 mins prior to cocaine challenge measured 15 mins post dose and 1 hr post cocaine challenge; type: functional, organism-based
Outline: (§3)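 Male Sprague-Dawley rats carried medial forebrain bundle electrodes and were trained by the rate-frequency method to stable thresholds (n=6/cohort). Baseline came from three 15-min functions. Test drug was given i.p. in increasing doses: 0, 0.5, 1.0, 2.0 mg/kg, or 0, 3.0, 10.0, 30.0 mg/kg. […] Data were expressed as 100 × post/pre.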

Rattus norvegicus [6] = assay: Toxicity in Sprague-Dawley rat assessed as suppression of intracranial self-stimulation reward function at 0.25 to 2 mg/kg, ip measured for 1 hr; type: organism-based; design: dose 0.25-2 mg/kg, route intraperitoneal; settings: in vivo; outline: as §2
Rattus norvegicus [7] = assay: Toxicity in Sprague-Dawley rat assessed as suppression of intracranial self-stimulation reward function at 4 mg/kg, ip measured over 15 to 60 mins; type: organism-based; design: dose 4 mg/kg, route intraperitoneal; settings: in vivo; outline: as §2
Rattus norvegicus [8] = assay: Reduction of reward potentiation effect of cocaine in ip dosed Sprague-Dawley rat assessed as blockade of cocaine-madiated reduction of intracranial self-stimulation threshold administered for 15 mins prior to cocaine challenge measured 15 mins post dose and 1 hr post cocaine challenge; type: functional, organism-based; outline: as §3
Homo sapiens [9] = organism: Homo sapiens; assay: Selectivity ratio of Ki for human delta opioid receptor to Ki for human kappa opioid receptor
Homo sapiens [10] = organism: Homo sapiens; assay: Selectivity ratio of Ki for human mu opioid receptor to Ki for human kappa opioid receptor
[11] = biological target: Delta-type opioid receptor (Homo sapiens, UniProt P41143); assay: Displacement of [3H]-naltrindole from human delta opioid receptor transfected in CHO cells after 3 hrs; type: cell-based
Mu-type opioid receptor [12] = biological target: T2, Mu-type opioid receptor; assay: Displacement of [3H]-DAMGO from human mu opioid receptor transfected in CHO cells after 60 mins; type: cell-based
Mu-type opioid receptor [13] = biological target: T2, Mu-type opioid receptor; assay: Agonist activity at human mu opioid receptor transfected in CHO cells assessed as stimulation of [35S]GTPgammaS binding after 60 mins by scintillation counting analysis; type: functional, cell-based; outline: as §1
Mu-type opioid receptor [14] = biological target: T2, Mu-type opioid receptor; assay: Antagonist activity at human mu opioid receptor transfected in CHO cells assessed as inhibition of DAMGO-induced [35S]GTPgammaS binding after 60 mins by scintillation counting analysis relative to control; type: functional, cell-based
Outline: (§4)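 Membranes from CHO cells expressing human MOR (7.5 μg protein/tube) were incubated with test compound plus 200 nM DAMGO, 3 μM GDP and […] [35S]GTPγS. Incubation was 60 min at 30 °C in Tris/MgCl2/NaCl/EGTA buffer, pH 7.4. Bound label was measured by filtration and scintillation counting. At least 3 experiments, each in triplicate.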

Mu-type opioid receptor [15] = biological target: T2, Mu-type opioid receptor; assay: Agonist activity at human mu opioid receptor transfected in CHO cells assessed as stimulation of [35S]GTPgammaS binding after 60 mins by scintillation counting analysis relative to control; type: functional, cell-based; outline: as §1
Mu-type opioid receptor [16] = biological target: T2, Mu-type opioid receptor; assay: Antagonist activity at human mu opioid receptor transfected in CHO cells assessed as inhibition of DAMGO-induced [35S]GTPgammaS binding after 60 mins by scintillation counting analysis; type: functional, cell-based; outline: as §4
[17] = biological target: T1, Kappa-type opioid receptor; assay: Displacement of [3H]-U69593 from human kappa opioid receptor transfected in CHO cells after 60 mins; type: cell-based

T2 sequence (P35372 whole entry): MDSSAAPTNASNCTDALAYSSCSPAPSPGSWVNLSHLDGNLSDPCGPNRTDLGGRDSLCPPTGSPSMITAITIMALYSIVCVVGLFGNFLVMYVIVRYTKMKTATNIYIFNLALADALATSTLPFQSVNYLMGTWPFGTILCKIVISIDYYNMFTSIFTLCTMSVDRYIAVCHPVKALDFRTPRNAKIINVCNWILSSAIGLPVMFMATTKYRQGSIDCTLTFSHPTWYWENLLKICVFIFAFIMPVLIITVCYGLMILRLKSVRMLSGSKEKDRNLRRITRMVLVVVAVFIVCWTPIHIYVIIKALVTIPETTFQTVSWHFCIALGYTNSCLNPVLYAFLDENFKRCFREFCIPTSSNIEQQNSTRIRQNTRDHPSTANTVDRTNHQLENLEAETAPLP
T1 sequence (P41145 whole entry): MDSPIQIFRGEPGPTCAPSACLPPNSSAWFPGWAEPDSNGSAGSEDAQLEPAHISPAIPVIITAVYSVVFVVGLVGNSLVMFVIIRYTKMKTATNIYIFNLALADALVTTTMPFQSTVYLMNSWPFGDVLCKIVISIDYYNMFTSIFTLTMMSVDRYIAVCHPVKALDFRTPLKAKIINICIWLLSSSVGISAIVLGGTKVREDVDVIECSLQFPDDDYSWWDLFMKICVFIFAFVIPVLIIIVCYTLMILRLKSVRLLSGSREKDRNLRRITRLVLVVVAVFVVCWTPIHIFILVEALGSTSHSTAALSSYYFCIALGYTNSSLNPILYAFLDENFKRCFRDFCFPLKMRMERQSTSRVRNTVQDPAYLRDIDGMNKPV
Sequence of Delta-type opioid receptor (P41143 whole entry): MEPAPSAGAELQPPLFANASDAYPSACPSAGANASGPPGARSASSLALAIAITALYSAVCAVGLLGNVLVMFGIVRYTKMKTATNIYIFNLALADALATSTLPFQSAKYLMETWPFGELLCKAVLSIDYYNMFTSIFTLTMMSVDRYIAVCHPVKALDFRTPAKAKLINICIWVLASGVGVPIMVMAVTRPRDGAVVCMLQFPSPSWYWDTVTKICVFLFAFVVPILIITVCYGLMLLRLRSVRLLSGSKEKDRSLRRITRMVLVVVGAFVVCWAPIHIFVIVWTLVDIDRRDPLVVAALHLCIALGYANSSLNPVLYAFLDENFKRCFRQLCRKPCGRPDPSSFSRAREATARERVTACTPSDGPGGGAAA

Row | Structure (SMILES) | Emax [1] [%] | Activity (Rattus norvegicus [2]) | Imax (Mu-type opioid receptor [3]) | EC50 [4] [nM] | Activity (Rattus norvegicus [5]) | Activity (Rattus norvegicus [6]) | Activity (Rattus norvegicus [7]) | Activity (Rattus norvegicus [8]) | Ratio Ki (Homo sapiens [9]) | Ratio Ki (Homo sapiens [10]) | Ki [11] [nM] | Ki (Mu-type opioid receptor [12]) [nM] | EC50 (Mu-type opioid receptor [13]) [nM] | Imax (Mu-type opioid receptor [14]) [%] | Emax (Mu-type opioid receptor [15]) [%] | IC50 (Mu-type opioid receptor [16]) [nM] | Ki [17] [nM]
1 | Nc1nc2c(s1)C[C@H]1[C@H]3Cc4ccc(O)cc4[C@@]1(CCN3CC1CC1)C2 | 59 | Non-toxic | 49% | 0.61 | inactive | – | – | – | – | – | – | – | – | – | – | – | –
2 | Nc1nc2cc3c(cc2s1)C[C@@H]1[C@@H]2CCCC[C@]32CCN1CC1CC1 | – | – | inactive | – | – | – | – | – | – | – | – | – | – | – | – | – | –
3 | Oc1ccc2c(c1)[C@@]13CCCC[C@H]1[C@@H](C2)N(CC1CCC1)CC3 [BUTORPHAN] | – | – | – | – | – | Non-toxic | Toxic | Dose-dependent effect | – | – | – | – | – | – | – | – | –
4 | CNc1nc2c(s1)C[C@H]1[C@H]3Cc4ccc(OC)cc4[C@@]1(CCN3CC1CC1)C2 | 140 | – | inactive | 97 | – | – | – | – | 0.44 | 2.7 | 1.6 | 9.6 | 51 | 76 | 28 | 650 | 3.6
5 | COc1ccc2c(c1)[C@]13CCN(CC4CC4)[C@H](C2)[C@@H]1Cc1sc(N)nc1C3 | 140 | – | inactive | 49 | – | – | – | – | 6.8 | 3.5 | 13 | 6.7 | 39 | 69 | 24 | 640 | 1.9
6 | CNc1nc2c(s1)C[C@H]1[C@H]3Cc4ccc(O)cc4[C@@]1(CCN3CC1CC1)C2 | 85 | – | 27% | 1.3 | – | – | – | – | 5.1 | 1.7 | 0.43 | 0.14 | 0.52 | 76 | 25 | 2.5 | 0.084
7 | COc1ccc2c(c1)[C@]13CCN(CC4CC4)[C@H](C2)[C@@H]1Cc1sc(NC(C)=O)nc1C3 | 120 | – | inactive | 140 | – | – | – | – | 0.51 | 0.73 | 4.6 | 6.6 | 80 | 60 | 47 | 500 | 9

From ChEMBL document CHEMBL3085732, “Synthesis and pharmacological evaluation of aminothiazolomorphinans at the mu and kappa opioid receptors” (J Med Chem, 2013)
